The source of these data is ChEMBL document CHEMBL3259749, “Design, synthesis and evaluation of novel 2,5,6-trisubstituted benzimidazoles targeting FtsZ as antitubercular agents” (Bioorg Med Chem, 2014).

In brackets after ≈: the same amount, converted by molar mass. Activity calls are given as the source filed them. No cut-off for these calls is given here.

The test system of experiment [1] is Mycobacterium tuberculosis. The experiment is described as follows: Antimycobacterial activity against Mycobacterium tuberculosis H37Rv assessed as growth inhibition at 1 ug/ml after 7 days incubation by Alamar Blue staining-based broth microdilution assay. The class given is functional. The following applies: 168 h, read-out: GI. (Alamar Blue is a resazurin reagent that responds to reducing activity.)

A further experiment relates to Vero. The experiment is described as follows: Cytotoxicity against African green monkey Vero cells […] by MTT assay. The class given is cell-based. The following applies: Chlorocebus sabaeus. On the technique in general: Formazan colour is commonly taken as a measure of viable cells.
In experiment [2] the test system is Mycobacterium tuberculosis. Nature of the experiment: Antimycobacterial activity against Mycobacterium tuberculosis H37Rv assessed as growth inhibition after 7 days incubation by Alamar Blue staining-based broth microdilution assay. It counts as functional. The following applies: 168 h. The method, boiled down:
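Mid-log Mtb H37Rv grown in 7H9 with 10% OADC and 0.05% Tween-80, added to 2-fold serial dilutions of DMSO-stocked compound at OD600 0.005. Incubated 6 days at 37 °C, then Alamar Blue added for a further 24 h at 37 °C. Colour change read by eye; MIC99 taken in triplicate.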

Experiment [3] relates to Mycobacterium tuberculosis. Nature of the experiment: Inhibition of Mycobacterium tuberculosis FtsZ polymerization assessed as 90 degrees light scattering by fluorescence system. The method, boiled down:
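His-tagged Mtb-FtsZ at 15 μM, Ni-resin and size-exclusion purified, preincubated with DMSO-stocked compound for up to 300 s. Buffer was 50 mM MES pH 6.5, 100 mM KCl, 5 mM MgCl2. Polymerization started with 100 μM GTP. 90° light scattering recorded at 30 °C, excitation/emission 400 nm, for up to 30 min.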

Experiment [4] deals with Mycobacterium tuberculosis. Nature of the experiment: Inhibition of Mycobacterium tuberculosis FtsZ polymerization assessed as reduction in length, density and aggregation of polymer at 40 to 80 uM by Transmission electron microscopy in presence of 25 uM GTP. In outline:
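Mtb-FtsZ at 5 μM, Ni-NTA purified, held 15 min on ice with ethanol-stocked compound in 50 mM MES pH 6.5, 5 mM MgCl2, 100 mM KCl. GTP added to 25 μM final, then 30 min at 37 °C. Sample diluted 2-fold, negatively stained with 1% uranyl acetate on carbon-coated grids, imaged at 80 kV at 23,000x and 49,000x.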

Experiment [5] in a line: Binding affinity to Mycobacterium tuberculosis FtsZ assessed as fluorescence intensity at emission maximum 427.9 nm. The method, boiled down: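 Fluorescence of compound held at 100 μM, titrated with His-tagged Mtb-FtsZ expressed in E. coli BL21(DE3). FtsZ was Ni-resin purified and dialysed into Tris storage buffer. Run in 50 mM MES, 100 mM KCl, 5 mM MgCl2, with no GTP. Excitation 316 nm, emission 427.9 nm. Kd obtained by fitting ΔF = (ΔFmax × L)/(Kd + L).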

In general, IC50 refers to the concentration needed to halve the response being measured. As to `CCCCSc1cc2[nH]c(C3CCCCC3)nc2cc1NC(=O)c1ccc(C)cc1`, the inhibition of growth at 1 µg/mL in experiment [1] stood at 53%. The same molecule showed an IC50 with Vero above 200 µM.

Broadly, the MIC is the lowest concentration found to suppress growth. In the case of `CC(C)(C)c1ccc(C(=O)Nc2cc3nc(C4CCCCC4)[nH]c3cc2SCc2ccccc2)cc1`, in experiment [2], the MIC amounted to 12.5 µg/mL (≈ 25.1 µM). Moreover, the inhibition of growth at 1 µg/mL in experiment [1] was 52%. The molecule also gave a half-inhibitory concentration (IC50) in the experiment with Vero above 200 µM.

Regarding `C=CCCC(=O)Nc1cc2nc(C3CCCCC3)[nH]c2cc1OCCCC`, the inhibition of growth at 1 µg/mL in experiment [1] came to 28%.

Regarding `CCCOC(=O)Nc1cc2nc(C3CCCCC3)[nH]c2cc1Sc1ccc(F)cc1`, the inhibition of growth at 1 µg/mL in experiment [1] came out at 46%.

As for `C=CCCC(=O)Nc1cc2nc(C3CCCCC3)[nH]c2cc1SCc1ccccc1`, the inhibition of growth at 1 µg/mL in experiment [1] amounted to 64%.

On to `C=CCCC(=O)Nc1cc2nc(C3CCCCC3)[nH]c2cc1SCCCC`, for which the inhibition of growth at 1 µg/mL in experiment [1] turned out to be 52%.

By Kd is commonly meant the constant that tells how readily two partners part at equilibrium. `CCCCOC(=O)Nc1cc2nc(C3CCCCC3)[nH]c2cc1Oc1ccc(F)cc1`: the inhibition result in experiment [3] was “Dose-dependent effect”. Moreover, the MIC in experiment [2] was found to be 0.63 µg/mL (≈ 1.48 µM). Moreover, the inhibition result in experiment [4] was “Active”. In the experiment on Vero, this molecule came in with an IC50 of 60 µM. Further, the Kd in experiment [5] came to 1.32 µM.

In the case of `CCCCOC(=O)Nc1cc2nc(C3CCCCC3)[nH]c2cc1N1CCCC1`, the MIC in experiment [2] stood at 0.39 µg/mL (≈ 1.01 µM).

For the molecule `CCCCOC(=O)Nc1cc2nc(C3CCCCC3)[nH]c2cc1N(CC)CC`, the MIC in experiment [2] is 0.78 µg/mL (≈ 2.02 µM).

With `CCN(CC)c1cc2[nH]c(C3CCCCC3)nc2cc1NC(=O)c1ccc(OC)cc1`, the MIC in experiment [2] worked out at 3.1 µg/mL (≈ 7.37 µM).

For `O=C(Nc1cc2nc(C3CCCCC3)[nH]c2cc1Oc1ccc(F)cc1)c1ccc(F)cc1F`, the inhibition entry in experiment [3] was “Dose-dependent effect”. Also, the MIC in experiment [2] worked out at 12.5 µg/mL (≈ 26.9 µM). Besides, the inhibition of growth at 1 µg/mL in experiment [1] is 44%. In the experiment on Vero, this molecule showed a concentration for half-maximal inhibition (IC50) above 200 µM.

On to `CCCCSc1cc2[nH]c(C3CCCCC3)nc2cc1NS(=O)(=O)c1ccccc1`, for which the inhibition of growth at 1 µg/mL in experiment [1] was determined as 42%.

Consider `CCCCSc1cc2[nH]c(C3CCCCC3)nc2cc1NC(=O)OCCC`, for which the MIC in experiment [2] worked out at 1.25 µg/mL (≈ 3.21 µM). Moreover, the inhibition of growth at 1 µg/mL in experiment [1] was 38%. The same molecule registered an IC50 with Vero of 75 µM.

As for `C=CCCC(=O)Nc1cc2nc(C3CCCCC3)[nH]c2cc1Oc1ccc(F)cc1`, in experiment [2], the MIC is 12.5 µg/mL (≈ 30.7 µM). In addition, the inhibition of growth at 1 µg/mL in experiment [1] is 54%. Moreover, the concentration for half-maximal inhibition (IC50) in the experiment on Vero was above 200 µM.

In the case of `CCCOC(=O)Nc1cc2nc(C3CCCCC3)[nH]c2cc1SCc1ccccc1`, the inhibition of growth at 1 µg/mL in experiment [1] amounted to 28%.

Take `CCOc1cc2[nH]c(C3CCCCC3)nc2cc1NC(=O)c1ccc(C)cc1`: in experiment [1], the inhibition of growth at 1 µg/mL turned out to be 65%.

As to `COc1ccc(C(=O)Nc2cc3nc(C4CCCCC4)[nH]c3cc2Oc2ccc(F)cc2)cc1`, the minimal inhibitory concentration (MIC) in experiment [2] was 3.13 µg/mL (≈ 6.81 µM). This molecule also showed a half-inhibitory concentration (IC50) in the experiment with Vero of 40 µM.

For the molecule `Cc1ccc(C(=O)Nc2cc3nc(C4CCCCC4)[nH]c3cc2Sc2ccccc2)cc1`, the minimum inhibitory concentration (MIC) in experiment [2] was 6.25 µg/mL (≈ 14.2 µM). The inhibition of growth at 1 µg/mL in experiment [1] is 31%. This molecule also had an IC50 in the experiment with Vero of 6.25 µM.

Turning to `C=CCCC(=O)Nc1cc2nc(C3CCCCC3)[nH]c2cc1Sc1ccccc1`, in experiment [1], the inhibition of growth at 1 µg/mL worked out at 56%.

For `Cc1ccc(C(=O)Nc2cc3nc(C4CCCCC4)[nH]c3cc2Oc2ccc(F)cc2)cc1`, the MIC in experiment [2] was 1.56 µg/mL (≈ 3.52 µM). Moreover, the inhibition of growth at 1 µg/mL in experiment [1] worked out at 36%. This molecule yielded an IC50 in the experiment with Vero of 26 µM.

For `CCCCSc1cc2[nH]c(C3CCCCC3)nc2cc1NC(=O)c1ccc(C(C)(C)C)cc1`, the inhibition of growth at 1 µg/mL in experiment [1] came to 45%.

For the molecule `CCCCSc1cc2[nH]c(C3CCCCC3)nc2cc1NC(=O)CCc1ccccc1`, the inhibition of growth at 1 µg/mL in experiment [1] worked out at 33%.

As for `O=S(=O)(Nc1cc2nc(C3CCCCC3)[nH]c2cc1SCc1ccccc1)c1ccccc1`, in experiment [1], the inhibition of growth at 1 µg/mL came out at 30%.

As for `O=S(=O)(Nc1cc2nc(C3CCCCC3)[nH]c2cc1Sc1ccc(F)cc1)c1ccccc1`, the inhibition of growth at 1 µg/mL in experiment [1] was 30%.

Regarding `CCCCSc1cc2[nH]c(C3CCCCC3)nc2cc1NC(=O)c1ccc(F)cc1F`, the minimum inhibitory concentration (MIC) in experiment [2] stood at 1.25 µg/mL (≈ 2.82 µM). The inhibition of growth at 1 µg/mL in experiment [1] came to 51%. Also, the half-inhibitory concentration (IC50) with Vero is above 200 µM.

Consider `C=CCCC(=O)Nc1cc2nc(C3CCCCC3)[nH]c2cc1Sc1ccc(F)cc1`, for which the inhibition of growth at 1 µg/mL in experiment [1] was determined as 41%.

In the case of `CC(C)(C)c1ccc(C(=O)Nc2cc3nc(C4CCCCC4)[nH]c3cc2Sc2ccccc2)cc1`, the inhibition of growth at 1 µg/mL in experiment [1] came out at 42%.
